Measured values pooled from the literature.
Lines come from different studies, so protocols differ.
EDNRA: Endothelin-1 receptor (EDNRA, Homo sapiens, UniProt P25101)
HTR2A: 5-hydroxytryptamine receptor 2A (HTR2A, Homo sapiens, UniProt P28223)
PDE5A: cGMP-specific 3',5'-cyclic phosphodiesterase (PDE5A, Homo sapiens, UniProt O76074)
PROC: Vitamin K-dependent protein C (PROC, Homo sapiens, UniProt P04070)

Cn1cc(-c2cccc(N3CCc4c(sc5c4CC(C)(C)C5)C3=O)c2CO)cc(Nc2ccncn2)c1=O  inhibition (Sphingosine kinase 1 (SPHK1, Homo sapiens, UniProt Q9NYA1); enzyme activity, inhibitor; 1 µM): 5%
CC(C)N1CCC[C@H]1CNC(=O)c1cn(C2CCCC2)c(=O)c2c1c1ccccc1n2C  inhibition (EDNRA; ligand displacement, radioligand; 10 µM): 11%
N=C(N)c1ccc2cc(OC(=O)c3ccc(N=C(N)N)cc3)ccc2c1  inhibition (Caspase-6 (CASP6, Homo sapiens, UniProt P55212); enzyme activity, inhibitor; 10 µM): 4%
CCN(CC)CCCC[C@H](NC(=O)[C@H](CC(C)C)NC(=O)[C@H](C)NC(=O)[C@H](Cc1ccccc1)NC(=O)c1ccc(C(C)(C)C)cc1)C(=O)N[C@@H](CO)C(=O)OC  inhibition (Cannabinoid receptor 1 (CNR1, Homo sapiens, UniProt P21554); ligand displacement, radioligand; 10 µM): -13%
O=C(Nc1cccnn1)N1CCN([C@@H]2CCOc3cc(C(F)(F)F)ccc32)CC1  inhibition (Histamine H4 receptor (HRH4, Homo sapiens, UniProt Q9H3N8); cell-free assay; 20 µM): 4%
CC(C)Cn1cnc2c(N)nc3ccccc3c21  inhibition (Sigma non-opioid intracellular receptor 1 (SIGMAR1, Homo sapiens, UniProt Q99720); ligand displacement, radioligand; 10 µM): 15%
OC[C@@]12C[C@@H]1[C@@H](n1cnc3c(NC(C4CCCC4)C4CCCC4)nc(Cl)nc31)[C@H](O)[C@@H]2O  inhibition (HTR2A; ligand displacement, radioligand; 10 µM): 22%
COCc1c(-c2cc3cc(C)cc(OC)c3s2)c2c(N)ncnn2c1CN1CCNC(=O)C1  inhibition (PDE5A; enzyme activity, inhibitor; 10 µM): 8%
Cn1cc(-c2cc(F)cc(N3CCn4c(cc5c4CCCC5)C3=O)c2CO)cc(Nc2ccc(N3CCN(C4COC4)CC3)cn2)c1=O  inhibition (Phosphatidylinositol 4-phosphate 3-kinase C2 domain-containing subunit beta (PIK3C2B, Homo sapiens, UniProt O00750); enzyme activity, inhibitor; 0.1 µM): 10%
C#Cc1n[nH]c2c(-c3cn(C(C)c4ccccn4)c(=O)[nH]c3=O)cc(F)cc12 (stereo not shown)  inhibition (Aurora kinase B (AURKB, Homo sapiens, UniProt Q96GD4); enzyme activity, inhibitor; 1 µM): 6.7%
CN(CCN1CCC(OC(=O)Nc2ccccc2-c2ccccc2)CC1)C(=O)c1ccc(CN2CCC(C(N)=O)CC2)cc1  inhibition (Corticotropin-releasing factor receptor 1 (Rattus norvegicus, UniProt P35353); ligand displacement, radioligand; 1 µM): -2%
CN(C)C(=O)COC(=O)Cc1ccc(OC(=O)c2ccc(NC(=N)N)cc2)cc1  inhibition (PROC; enzyme activity, inhibitor; 10 µM): 77%
COc1ccc(S(=O)(=O)N2CCCCC2)cc1C  inhibition (EDNRA; ligand displacement, radioligand; 10 µM): < 30%
[H]/N=C(/N)c1ccc(NCc2nc3cc(C(=O)N(CCC(=O)O)c4ccccn4)ccc3n2C)cc1  inhibition (PROC; enzyme activity, inhibitor; 20 µM): 95%
CC(C)=CCCC1(C)C=Cc2c(O)c3c(c(CC=C(C)C)c2O1)OC12C(=CC4CC1C(C)(C)OC2(C/C=C(/C)C(=O)O)C4O)C3=O (stereo not shown)  inhibition (Histone-lysine N-methyltransferase EHMT1 (EHMT1, Homo sapiens, UniProt Q9H9B1); cell-free assay; 10 µM): -4%
CC(C)[C@H](NC(=O)OCc1ccccc1)C(=O)N[C@@H](CCCN=C(N)N)C(=O)N1CCC[C@H]1C(=O)N[C@@H](CCCN=C(N)N)C(=O)CF  inhibition (Mucosa-associated lymphoid tissue lymphoma translocation protein 1 (MALT1, Homo sapiens, UniProt Q9UDY8); enzyme activity, inhibitor; 1 nM): 9%
C[C@H](C(=O)N[C@H]1COc2ccccc2[C@@H]1S(C)(=O)=O)c1ccc(F)cc1  inhibition (PDE5A; enzyme activity, inhibitor; 10 µM): -5%
O[C@H]1[C@H](n2cnc3c(NC(C4CCCCC4)C4CCCCC4)nc(Cl)nc32)[C@H]2C[C@@]2(CCl)[C@H]1O  inhibition (HTR2A; ligand displacement, radioligand; 10 µM): 21%
CCOC(=O)c1ccc(OC(=O)CCCCCNC(=N)N)cc1  inhibition (PROC; enzyme activity, inhibitor; 10 µM): 99%
